Hck Nef HTS: inhibitors of human Hck kinase activated by Nef | Recombinant Hck-YEEI plus Nef, Z-Lyte FRET kinase assay | AID 463187 | actives 0.68% (n = 220,000) | inhibition, % at 20 µM;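 active means Hck-Nef kinase inhibition above about 50%, limit read from the data; inactive means inhibition below that limit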;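 further: 0% = DMSO with Hck plus Nef and 100% = Hck alone without Nef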
Target sequence (P08631 whole entry, looked up): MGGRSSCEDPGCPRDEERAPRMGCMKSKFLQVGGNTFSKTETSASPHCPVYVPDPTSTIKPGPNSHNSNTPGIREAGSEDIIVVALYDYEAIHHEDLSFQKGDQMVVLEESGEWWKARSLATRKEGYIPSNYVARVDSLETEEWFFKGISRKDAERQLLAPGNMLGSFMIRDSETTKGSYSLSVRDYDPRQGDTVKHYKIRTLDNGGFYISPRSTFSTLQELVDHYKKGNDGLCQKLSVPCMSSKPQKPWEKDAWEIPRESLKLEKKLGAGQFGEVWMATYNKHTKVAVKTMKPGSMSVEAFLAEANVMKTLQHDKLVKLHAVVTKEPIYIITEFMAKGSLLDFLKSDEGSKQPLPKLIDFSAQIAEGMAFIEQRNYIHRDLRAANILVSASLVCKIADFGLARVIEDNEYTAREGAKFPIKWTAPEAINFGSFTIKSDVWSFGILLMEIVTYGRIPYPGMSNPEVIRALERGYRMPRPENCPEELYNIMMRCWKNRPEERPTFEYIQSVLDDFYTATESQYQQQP
RanGTP-Imp inh: inhibitors of RanGTP-importin-beta interaction, primary screen, biochemical, FRET, CFP-Ran, YFP-importin-beta, homogeneous | AID 2216 | actives 1.1% (n = 300,000) | inhibition, % (concentration not given with the values) | cell-free CFP-Ran/YFP-importin-beta FRET ratio;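 active means more than half of the replicate wells show a fall in the fluorescence ratio signal beyond about 16%, limit read from the data, passing the limit was not always enough; inconclusive means exactly half of the replicate wells pass the set limit; inactive means fewer than half of replicates pass the limit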;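 further: 0% = DMSO wells and 100% = Ran loaded with GDP instead of GTP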
TbHK1 inh: T. brucei hexokinase 1 inhibition; recombinant TbHK1, G6PDH-coupled NADH A340; inhibition, % at 10 µM; actives 0.11% (n = 220,000); AID 1430;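 active means inhibition of 50% or more in the single-dose primary screen; inactive means inhibition below 50%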
p97 inhibitor: inhibitors of human p97 ATPase. recombinant p97 ATPase, Kinase-Glo ATP luminescence, 3 h. inhibition, % at 8 µM. actives 0.42% (n = 220,000). P55072. AID 1481; in the data active means inhibition above about 15%;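 further: 0% = DMSO vehicle and 100% = wells lacking enzyme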
Runt-CBFb FRET: inhibitors of human RUNX1 Runt domain binding to CBFb. Q01196+Q13951. actives 0.46% (n = 220,000). AID 1496. inhibition, % at 20 µM. Cerulean-Runt/Venus-CBFb FRET ratio 530/480, 1 h;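 active means inhibition over about 50% at 20 µM in the single-dose screen, limit read from the data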;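 further: 0% = DMSO wells and 100% = excess unlabeled CBFb competitor control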
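Schedule: protein complex preformed 1 h, compound exposure 1 h, room temperature, dark; test system: Cerulean-labeled Runt domain protein; amount: 100 nM per protein; buffer or medium: Tris 50 mM pH 7.5, KCl, K2SO4, 0.01% BSA; read-out: loss of energy transfer signal; detection: FRET fluorescence; controls: 5 µM unlabeled CBFb as full-inhibition high control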
Runt-SMMHC FRET: inhibitors of human RUNX1 Runt domain binding to CBFb-SMMHC | Q01196+Q13951 | Cerulean-Runt/Venus-CBFb-SMMHC FRET ratio 530/480, 1 h | inhibition, % at 20 µM | actives 0.74% (n = 220,000) | AID 1434;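 active means mean inhibition across duplicate retests at 20 µM reaching about 50%, limit read from the data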;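 further: 0% = DMSO wells and 100% = wells with excess untagged CBFb-SMMHC; inhibitors lower the FRET ratio by blocking Runt binding to CBFb-SMMHC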
p97 confirm: confirmation of human p97 ATPase inhibitors; shares compounds with p97 inhibitor; recombinant p97 ATPase, Kinase-Glo ATP luminescence; inhibition, % at 8 µM; actives 44% (n = 760);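 active means percent inhibition of p97 ATPase above a set limit, the primary screen's mean plus 3 SD, cut at about 15% in these data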;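 further: 0% = DMSO wells and 100% = wells lacking p97 protein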
The depositor's hits bear a star; ? = inconclusive; . = no result shown. Hits are enriched below; roughly 2.1% of the tested compounds scored in any of these assays.

SMILES	Hck Nef HTS	RanGTP-Imp inh	TbHK1 inh	p97 inhibitor	Runt-CBFb FRET	Runt-SMMHC FRET	p97 confirm
Cc1cc(/C=C2\NC(=O)NC2=O)c(C)n1-c1ccc(N2CCOCC2)cc1	35	1	-43	17*	2	-8	9
CCCNC(=O)c1c(N)n(-c2ccc3c(c2)OCO3)c2nc3ccccc3nc12	21	3	32	7	5	6	.
N=C1/C(=C\c2ccc(-c3cc(Cl)cc(Cl)c3)o2)C(=O)N=C2SC=C(c3ccccc3)N12	5	4	20	7	-6	-27	.
CCC12CN3CCN(CC(C3)/C1=N\NC(=O)c1ccc(C(C)(C)C)cc1)C2	4	5	21	21*	-2	3	4
COc1ccc(N(/N=C2\Sc3ccccc3C2=O)C(C)=O)cc1	11	.	2	22*	-2	-2	21*
O=C(OCC(=O)c1c[nH]c2ccccc12)c1ccc([N+](=O)[O-])s1	7	3	-5	31*	3	4	40*
Cc1nc2c(c(=O)n1Cc1ccccc1Cl)c1nc3ccccc3nc1n2Cc1ccco1	.	.	.	.	33	20	.
CCCc1cc(=O)oc2cc(OCC(=O)NCCCN3CCOCC3)c(Cl)cc12	.	-2	.	.	.	.	.
N#C/C(=C\c1ccc([N+](=O)[O-])o1)c1nc2ccccc2[nH]1	2	.	1	21*	-10	-40	36*
O=C(c1ccccc1Cl)N1N=C(c2cccs2)CC1c1cccc(O)c1 (configuration not stated)	.	-1	.	.	.	.	.
COc1ccccc1-n1cnc2cc(NCc3cccs3)ccc21	-22	?	39	-2	21	2	.
COc1ccc(-c2nc(-c3ccc(NC(=O)c4ccc(Br)o4)cc3)no2)cc1OC	0	-2	-4	17*	3	0	2
Cc1cc(Cl)c(C(=O)Nc2cccc(C(F)(F)F)c2)c(C)n1	.	-2	.	.	.	.	.
O=C(NCCc1ccccn1)c1cc2ccccc2o1	.	-2	.	.	.	.	.
CS(=O)(=O)N(CC(=O)NCCc1ccccc1)c1cccc([N+](=O)[O-])c1	16	1	7	18*	0	-1	5
CCN(CC)C(=O)c1ccc(COc2ccccc2Cl)cc1	1	1	-2	15*	2	-3	-1
CCCOc1ccc(CCCN=C(N)N)cc1Cl	17	9	12	-2	-1	-2	.
Cc1cc(=O)[nH]c2ccc(Cl)cc12	-2	-1	-13	16*	-1	-5	3
CC(C)=CCC1=C(OCC(=O)O)C(=O)c2ccccc2C1=O	25	-2	-13	32*	4	0	29*
Cc1ccc(C(C(=O)NC2CCCC2)N(C(=O)c2csnn2)c2ccccc2)o1 (configuration not stated)	.	1	.	.	.	.	.
COc1ccc(S(=O)(=O)N2CCN=C2SCc2cccc(F)c2)cc1	.	2	.	.	.	.	.
Oc1ccc2ccccc2c1C=NCc1cn2ccsc2n1	0	-3	4	40*	10	7	7
COC(=O)COc1ccc(=O)n(-c2ccccc2)n1	3	1	-12	18*	2	3	5
CCCCn1c(N)c(NCC(C)C)c(=O)[nH]c1=O	2	3	-3	-3	3	6	.
CCCOc1cccc(C2C(C(=O)c3ccco3)=C(O)C(=O)N2CCN(CC)CC)c1 (configuration not stated)	0	2	-17	-6	0	1	.
CCC(CNc1cc(OC)cc2cccnc12)NC1CCCCC1 (configuration not stated)	-1	-64	0	24*	6	0	7
S=c1[nH]nc(C2CC2)n1Cc1ccccc1	-29	0	9	50*	7	7	9
CC1=Nc2ccccc2/C1=C/c1sc(=S)n(-c2cccc(C(=O)O)c2)c1O	4	3	2	16*	-58	-198	35*
